Laboratory results taken from ChEMBL document CHEMBL1134951, “Substituted uracil derivatives as potent inhibitors of poly(ADP-ribose)polymerase-1 (PARP-1)” (Bioorg Med Chem Lett, 2002).
In brackets after ≈: the same amount, converted by molar mass. Several values for one entry are separate records, joined by “and”; a condition that tells them apart may be missing. Equal entries are not always repeated.

Experiments:
[1] = biological target: T1, Poly [ADP-ribose] polymerase 1 (Homo sapiens, UniProt P09874); test: Inhibitory activity against human recombinant PARP-1
T1 sequence (P09874 whole entry): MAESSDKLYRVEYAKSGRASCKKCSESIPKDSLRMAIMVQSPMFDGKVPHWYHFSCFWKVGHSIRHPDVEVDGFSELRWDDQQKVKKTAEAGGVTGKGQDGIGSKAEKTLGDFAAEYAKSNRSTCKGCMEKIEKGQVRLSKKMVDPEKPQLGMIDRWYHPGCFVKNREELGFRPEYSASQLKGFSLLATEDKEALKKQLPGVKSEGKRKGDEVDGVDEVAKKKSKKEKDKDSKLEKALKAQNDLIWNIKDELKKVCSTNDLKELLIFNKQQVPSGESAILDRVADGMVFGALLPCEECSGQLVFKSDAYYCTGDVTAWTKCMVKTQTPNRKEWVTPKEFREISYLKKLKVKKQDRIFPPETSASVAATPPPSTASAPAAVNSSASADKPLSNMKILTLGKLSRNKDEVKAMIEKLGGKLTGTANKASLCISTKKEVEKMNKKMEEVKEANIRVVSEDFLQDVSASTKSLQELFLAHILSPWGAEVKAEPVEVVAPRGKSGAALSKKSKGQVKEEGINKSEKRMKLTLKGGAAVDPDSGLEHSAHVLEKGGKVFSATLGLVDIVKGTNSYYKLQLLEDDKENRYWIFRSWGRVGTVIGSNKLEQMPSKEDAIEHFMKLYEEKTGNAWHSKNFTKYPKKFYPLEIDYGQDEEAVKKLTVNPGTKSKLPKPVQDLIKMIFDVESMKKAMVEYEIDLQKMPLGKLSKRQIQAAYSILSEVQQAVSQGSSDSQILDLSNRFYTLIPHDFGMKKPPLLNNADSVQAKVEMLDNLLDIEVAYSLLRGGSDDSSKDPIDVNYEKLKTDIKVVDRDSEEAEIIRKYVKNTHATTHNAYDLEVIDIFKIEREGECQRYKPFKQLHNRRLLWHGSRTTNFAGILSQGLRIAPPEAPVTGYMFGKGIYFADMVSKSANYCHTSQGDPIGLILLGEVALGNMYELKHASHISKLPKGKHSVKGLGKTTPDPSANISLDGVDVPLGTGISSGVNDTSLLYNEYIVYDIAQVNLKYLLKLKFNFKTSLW

[2] = Area under the curve was determined by administering the compound at a dose of 1 mg/kg intravenously in male wistar rat; format: ADME, organism-based; parameters: dose 1 mg/kg, route intravenous; settings: in vivo, iv
[3] = Clearance was determined by administering the compound intravenously at a dose of 1 mg/kg in male wistar rat; format: ADME, organism-based; parameters: dose 1 mg/kg, route intravenous; settings: in vivo, iv
[4] = Half life was determined by administering the compound intravenously at a dose of 1 mg/kg in male wistar rat; format: ADME, organism-based; parameters: dose 1 mg/kg, route intravenous; settings: in vivo, iv
Rattus norvegicus = test: Volume at steady state distribution by administering the compound intravenously at a dose of 1 mg/kg in male wistar rat was determined; format: ADME, organism-based; parameters: dose 1 mg/kg, route intravenous; settings: in vivo, iv
[5] = Solubility in phosphate buffered saline (1% DMSO) at pH 6.5 (24 hr equilibration); format: physicochemical; settings: buffer
[6] = biological target: T1, Poly [ADP-ribose] polymerase 1; test: Concentration required to inhibit human recombinant Poly (ADP-ribose) polymerase 1 was determined using dose-response inhibition
Outline: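 Purified recombinant human PARP-1 from a baculovirus (Bac-To-Bac) expression system. It ran 10 min at rt and was stopped with ice-cold 10% TCA. Precipitate was filtered, washed with ethanol and dried, then counted by scintillation. Read-out: IC50.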

Row | SMILES | IC50 [1] | other results
1 | O=C(CCn1c2c(c(=O)[nH]c1=O)CCCC2)NCC(=O)N1CCN(c2ccccc2)CC1 | 200 nM | 
2 | Nc1cccnc1N1CCN(C(=O)CNC(=O)CCn2c3c(c(=O)[nH]c2=O)CSCC3)CC1 | 70 nM | 
3 | O=C(CCn1c2c(c(=O)[nH]c1=O)CSCC2)NCC(=O)c1ccc(-c2cncnc2)cc1 | 25 nM | 
4 | COc1ccc(N2CCN(C(=O)CNC(=O)CCn3c4c(c(=O)[nH]c3=O)CSCC4)CC2)cc1 | 20 nM and 25 nM | AUC [2]: 160 ng·h/mL; clearance [3]: > 75 mL/min/kg; half-life [4]: 12 min; Vss (Rattus norvegicus): 1.01 L/kg
5 | O=C(CCn1c2c(c(=O)[nH]c1=O)CSCC2)NCC(=O)c1ccc(OC(F)F)cc1 | 30 nM | 
6 | O=C(CCn1c2c(c(=O)[nH]c1=O)CSCC2)NCC(=O)c1ccc(N2CCCC2)cc1 | 12 nM | 
7 | O=C(CCn1c2c(c(=O)[nH]c1=O)CCCCC2)NCC(=O)N1CCN(c2ncccn2)CC1 | 900 nM | 
8 | O=C(CCn1c2c(c(=O)[nH]c1=O)CCCC2)NCC(=O)c1ccc2ccccc2c1 |  | AUC [2]: 600 ng·h/mL; clearance [3]: 28.3 mL/min/kg; half-life [4]: 42 min; Vss (Rattus norvegicus): 0.5 L/kg
9 | CN(CC(=O)c1ccc2ccccc2c1)C(=O)CCn1c2c(c(=O)[nH]c1=O)CCCC2 | 400 nM | 
10 | O=C(CCn1c2c(c(=O)[nH]c1=O)CSCC2)NCC(=O)c1cccc(Br)c1 | 70 nM | 
11 | O=C(CCn1c2c(c(=O)[nH]c1=O)CSCC2)NCC(=O)N1CCN(c2cc(C(F)(F)F)ccn2)CC1 | 20 nM | AUC [2]: 450 ng·h/mL; clearance [3]: 36.8 mL/min/kg; half-life [4]: 18 min; Vss (Rattus norvegicus): 0.42 L/kg
12 | O=C(CCn1c2c(c(=O)[nH]c1=O)CSCC2)NCC(=O)c1cccc(-c2ccccc2)c1 | 70 nM | 
13 | O=C(Cn1c2c(c(=O)[nH]c1=O)CSCC2)NCCC(=O)N1CCN(c2ncccn2)CC1 | 60 nM | 
14 | COc1ccc(-c2ccc(C(=O)CNC(=O)CCn3c4c(c(=O)[nH]c3=O)CSCC4)cc2)cc1 | 15 nM | 
15 | O=C(CCn1c2c(c(=O)[nH]c1=O)CSCC2)NCC(=O)c1ccc(Br)cc1 | 15 nM | 
16 | O=C(CCn1c2c(c(=O)[nH]c1=O)CSCC2)NCC(=O)c1ccc(-c2ccccc2)cc1 | 20 nM | 
17 | O=C(CCn1c2c(c(=O)[nH]c1=O)CSCC2)NCC(=O)N1CCN(c2ncncn2)CC1 | 50 nM | 
18 | O=C(CCn1c2c(c(=O)[nH]c1=O)CCCC2)NCC(=O)c1ccc(Br)cc1 | 80 nM | 
19 | O=C(CCn1c2c(c(=O)[nH]c1=O)CSCC2)NCC(=O)N1CCN(c2cccnn2)CC1 | 20 nM | 
20 | COc1ccc(C(=O)CNC(=O)CCn2c3c(c(=O)[nH]c2=O)CSCC3)cc1 | 25 nM | 
21 | O=C(CCn1c2c(c(=O)[nH]c1=O)CSCC2)NCC(=O)N1CCN(c2ccccc2)CC1 |  | AUC [2]: 230 ng·h/mL; clearance [3]: 72.2 mL/min/kg; Solubility [5]: 330 µg/mL (≈ 721 µM); IC50 [6]: 30 nM; half-life [4]: 24 min; Vss (Rattus norvegicus): 1.39 L/kg

Row | SMILES | IC50 [1] | other results
22 | CC(CC(=O)NCC(=O)c1ccc2ccccc2c1)n1c2c(c(=O)[nH]c1=O)CCCC2 (stereo not given) | > 5000 nM | 
23 | O=C(CCn1c2c(c(=O)[nH]c1=O)COCC2)NCC(=O)N1CCN(c2ncccn2)CC1 | 800 nM | 
24 | O=C(CCn1c2c(c(=O)[nH]c1=O)CSCC2)NCC(=O)N1CCN(c2ncccc2C(F)(F)F)CC1 | 40 nM | AUC [2]: 230 ng·h/mL; clearance [3]: 71.7 mL/min/kg
25 | O=C(Cn1c2c(c(=O)[nH]c1=O)CSCC2)NCC(=O)N1CCN(c2ncccn2)CC1 | 150 nM | 
26 | O=C(CCn1c2c(c(=O)[nH]c1=O)CCCC2)NCC(=O)N1CCN(c2ncccn2)CC1 | 90 nM | 
27 | O=C(CCn1c2c(c(=O)[nH]c1=O)CSCC2)NCC(=O)N1CCN(c2ccncc2)CC1 | 40 nM | 
28 | O=C(CCn1c2c(c(=O)[nH]c1=O)CSCC2)NCC(=O)c1ccc(Oc2ccccc2)cc1 | 30 nM | 
29 | COc1ccc(C(=O)CNC(=O)CCn2c3c(c(=O)[nH]c2=O)CCCC3)cc1 | 300 nM | 
30 | Nc1cccc(-c2ccc(C(=O)CNC(=O)CCn3c4c(c(=O)[nH]c3=O)CSCC4)cc2)c1 | 20 nM | 
31 | O=C(CCn1c2c(c(=O)[nH]c1=O)CCCC2)NCC(=O)c1ccccc1 | 450 nM | 
32 | C=CCCc1c(CC=C)c(=O)[nH]c(=O)n1CCC(=O)NCC(=O)N1CCN(c2ncccn2)CC1 | > 5000 nM | 
33 | O=C(CCn1c2c(c(=O)[nH]c1=O)CSCC2)NCC(=O)N1CCN(c2ccccn2)CC1 | 35 nM | AUC [2]: 320 ng·h/mL; clearance [3]: 51.8 mL/min/kg; half-life [4]: 72 min; Vss (Rattus norvegicus): 1.19 L/kg
34 | O=C(CCn1c2c(c(=O)[nH]c1=O)CSCC2)NCC(=O)c1ccc(OC(=O)c2ccccc2)cc1 | 30 nM | 
35 | O=C(CCn1c2c(c(=O)[nH]c1=O)CSCC2)NCC(=O)c1ccc(-c2ccncc2)cc1 | 15 nM | 
36 | O=C(CCn1c2c(c(=O)[nH]c1=O)CSCC2)NCC(=O)c1ccc(Cl)cc1 | 60 nM | 
37 | O=C(CCn1c2c(c(=O)[nH]c1=O)CSCC2)NCC(=O)N1CCN(c2ncccn2)CC1 |  | AUC [2]: 520 ng·h/mL; clearance [3]: 33.5 mL/min/kg; half-life [4]: 12 min; Vss (Rattus norvegicus): 0.31 L/kg
38 | O=C(CCn1c2c(c(=O)[nH]c1=O)CSCC2)NCC(=O)c1ccc(-c2cccnn2)cc1 | 25 nM | AUC [2]: 610 ng·h/mL; clearance [3]: 27.3 mL/min/kg; half-life [4]: 18 min; Vss (Rattus norvegicus): 0.27 L/kg
39 | O=C(CCn1c2c(c(=O)[nH]c1=O)CSCC2)NCC(=O)c1ccc(-c2cccnc2)cc1 | 12 nM | 
40 | O=C(CCn1c2c(c(=O)[nH]c1=O)CC=CCC2)NCC(=O)N1CCN(c2ncccn2)CC1 | 900 nM | 
41 | O=C(CCCCCn1c2c(c(=O)[nH]c1=O)CSCC2)NCC(=O)N1CCN(c2ncccn2)CC1 | 250 nM | 
